Source: ChEMBL document CHEMBL1140608 (J Med Chem, 2007)
pIC50: −log10 of the molar value.

Legend:
[1] = target: T1, ATP-dependent translocase ABCB1 (Homo sapiens, UniProt P08183); assay: Inhibition of human Pgp in anthracycline-resistant K562 cells assessed as drug level causing half maximal increase in nuclear concentration of pirarubicin; format: cell-based; settings: read-out: Activity
[2] = target: T1, ATP-dependent translocase ABCB1; assay: Inhibition of human Pgp in anthracycline-resistant K562 cells assessed as drug level causing maximal increase in nuclear concentration of pirarubicin relative to control; format: cell-based
Procedure, shortened: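 Anthracycline-resistant erythroleukemia K562 cells were incubated with pirarubicin, and its uptake was followed by continuous spectrofluorometry (λex 480 nm, λem 590 nm). R is the fractional increase in nuclear pirarubicin with inhibitor: 0 without inhibitor, 1 when it equals sensitive cells. Rmax is the maximal achievable increase. [I]0.5 is the inhibitor concentration giving R = 0.5.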

T1 sequence (P08183 whole entry): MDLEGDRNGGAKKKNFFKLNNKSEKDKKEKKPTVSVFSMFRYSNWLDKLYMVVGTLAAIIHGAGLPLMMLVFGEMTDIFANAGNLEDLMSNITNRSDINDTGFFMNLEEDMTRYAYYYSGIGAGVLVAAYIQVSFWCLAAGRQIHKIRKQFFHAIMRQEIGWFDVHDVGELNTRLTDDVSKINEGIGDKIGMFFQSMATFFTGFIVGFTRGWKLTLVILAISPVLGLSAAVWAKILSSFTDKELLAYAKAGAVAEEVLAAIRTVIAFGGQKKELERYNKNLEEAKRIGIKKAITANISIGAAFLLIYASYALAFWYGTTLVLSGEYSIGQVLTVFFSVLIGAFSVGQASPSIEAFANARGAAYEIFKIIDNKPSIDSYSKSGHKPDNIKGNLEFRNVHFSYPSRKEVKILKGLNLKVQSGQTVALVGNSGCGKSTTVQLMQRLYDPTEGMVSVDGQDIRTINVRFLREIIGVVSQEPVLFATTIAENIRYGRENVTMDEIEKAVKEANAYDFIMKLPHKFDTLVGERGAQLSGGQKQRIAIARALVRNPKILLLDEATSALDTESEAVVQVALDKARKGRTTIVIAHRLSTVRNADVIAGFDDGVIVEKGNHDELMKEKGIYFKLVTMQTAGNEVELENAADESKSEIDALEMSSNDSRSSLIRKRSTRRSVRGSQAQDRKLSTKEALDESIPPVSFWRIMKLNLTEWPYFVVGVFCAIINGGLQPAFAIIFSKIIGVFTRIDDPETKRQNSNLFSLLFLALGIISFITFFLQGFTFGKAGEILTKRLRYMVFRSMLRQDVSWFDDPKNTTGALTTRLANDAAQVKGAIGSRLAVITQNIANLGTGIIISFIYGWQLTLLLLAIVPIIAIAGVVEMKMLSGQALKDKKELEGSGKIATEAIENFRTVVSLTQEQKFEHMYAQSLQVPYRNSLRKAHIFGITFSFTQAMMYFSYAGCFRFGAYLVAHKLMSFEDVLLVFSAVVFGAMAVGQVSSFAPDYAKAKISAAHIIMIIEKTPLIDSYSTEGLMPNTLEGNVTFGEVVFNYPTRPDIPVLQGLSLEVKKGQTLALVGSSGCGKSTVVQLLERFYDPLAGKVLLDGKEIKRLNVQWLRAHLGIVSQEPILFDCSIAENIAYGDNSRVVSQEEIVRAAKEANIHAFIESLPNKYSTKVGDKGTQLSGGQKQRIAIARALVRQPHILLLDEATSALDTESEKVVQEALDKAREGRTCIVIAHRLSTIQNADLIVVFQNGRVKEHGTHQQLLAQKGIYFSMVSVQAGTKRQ

COc1cc(/C=C/C(=O)OCCCN(C)CCCOC(=O)c2cc(OC)c(OC)c(OC)c2)cc(OC)c1OC
pIC50 [1]: 6.22
Activity [2]: 0.9

COc1cc(C(=O)OCCCN(C)CCCOC(=O)c2c3ccccc3cc3ccccc23)cc(OC)c1OC
pIC50 [1]: 6.55
Activity [2]: 0.71

COc1cc(/C=C/C(=O)OC2CCC(N(C)C3CCC(OC(=O)c4cc(OC)c(OC)c(OC)c4)CC3)CC2)cc(OC)c1OC (cis isomer)
pIC50 [1]: 7.52
Activity [2]: 0.8

COc1cc(/C=C/C(=O)OC2CCC(N(C)C3CCC(OC(=O)c4cc(OC)c(OC)c(OC)c4)CC3)CC2)cc(OC)c1OC (mixture of isomers; cis)
pIC50 [1]: 7.05
Activity [2]: 0.85

COc1cc(C(=O)OC2CCC(N(C)C3CCC(OC(=O)c4c5ccccc5cc5ccccc45)CC3)CC2)cc(OC)c1OC (mixture of isomers; cis)
pIC50 [1]: 6.52
Activity [2]: 0.95

COc1cc(/C=C/C(=O)OC2CCC(N(C)C3CCC(OC(=O)c4cc(OC)c(OC)c(OC)c4)CC3)CC2)cc(OC)c1OC (mixture of isomers; trans)
pIC50 [1]: 8.00
Activity [2]: 0.98

COc1cc(C(=O)OC2CCC(N(C)C3CCC(OC(=O)c4c5ccccc5cc5ccccc45)CC3)CC2)cc(OC)c1OC (mixture of isomers; trans)
pIC50 [1]: 6.80
Activity [2]: 0.78

COc1cc(/C=C/C(=O)OC2CCC(N(C)C3CCC(OC(=O)c4cc(OC)c(OC)c(OC)c4)CC3)CC2)cc(OC)c1OC (stereo in doubt)
pIC50 [1]: 6.49
Activity [2]: 0.81

COc1cc(C(=O)OC2CCC(N(C)C3CCC(OC(=O)c4c5ccccc5cc5ccccc45)CC3)CC2)cc(OC)c1OC (stereo in doubt)
pIC50 [1]: 6.74
Activity [2]: 0.79

COc1cc(C(=O)OC2CCC(N(C)C3CCC(OC(=O)c4c5ccccc5cc5ccccc45)CC3)CC2)cc(OC)c1OC (trans isomer)
pIC50 [1]: 6.52
Activity [2]: 0.88
